# Published values gathered from unrelated publications.
# Each line is one published result; the experiments were not run side by side.
# Cell line: CCRF-CEM
# Read-out: cell growth or viability
Compound,test,conditions,IC50
CC(C(=O)NOCc1ccccc1)c1cccc(C(OC(=O)NOCc2ccccc2)c2ccccc2)c1 (centres unmarked),,72 h,14 µM
N#Cc1ccc(NC(=S)NN)cc1,,72 h,21 µg/mL
COc1cc(C(=O)c2cc3c(-c4ccccc4)c(OC)ccc3o2)cc(OC)c1OC,,72 h,> 50 µM
CC(C(=O)NC1CCCCC1)c1cccc(C(OC(=O)NC2CCCCC2)c2ccccc2)c1 (centres unmarked),,72 h,15 µM
O=C(c1ccccc1)c1cc2c(-c3ccccc3)c(O)ccc2o1,,72 h,34 µM
COc1ccc2c(N)c(C(=O)c3cc(OC)c(OC)c(OC)c3)n(C)c2c1,,72 h,0.071 µM
CSc1ccc(NC(=S)NN)cc1,,72 h,20 µg/mL
COc1ccc2c(N)c(C(=O)c3cc(OC)c(OC)c(OC)c3)[nH]c2c1,,72 h,0.32 µM
CC(C(=O)NCCc1ccccc1)c1cccc(C(OC(=O)NCCc2ccccc2)c2ccccc2)c1 (centres unmarked),,72 h,14 µM
N#Cc1ccc(NC(=S)NN=Cc2ccc(F)cc2)cc1,,72 h,38 µg/mL
COc1ccc2[nH]cc(CCNc3nccc(Nc4cccc5c4ccn5C)n3)c2c1,fluorescence,72 h,0.01 µM
COc1ccc2c(N)c(C(=O)c3cc(OC)c(OC)c(OC)c3)sc2c1,,48 h,0.0077 µM
N#Cc1ccc(NC(=S)NN=Cc2ccc([N+](=O)[O-])cc2)cc1,,72 h,> 200 µg/mL
CC(C(=O)NC1CCCC1)c1cccc(C(OC(=O)NC2CCCC2)c2ccccc2)c1 (centres unmarked),,72 h,12 µM
